From PMC5743405 (International Journal of Oncology, 2017)
Where “and” joins values, the source holds several entries; their conditions need not be identical. Identical values can stand only once.

Experiments:
[1] = test system: LHCGR; assay: PathHunter β-arrestin; format: cell-based; conditions: antagonist mode, 6 μM
In short: (§1)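 Vendor-run (DiscoveRx) PathHunter enzyme fragment complementation. β-Arrestin carries the EA fragment and the receptor carries ED; recruitment restores β-gal activity, read by chemiluminescence (RLU). Agonist % activity = vehicle-subtracted RLU relative to max control ligand (gpcrMAX) or to vehicle (orphanMAX). Antagonist % inhibition = 100% × (1 − vehicle-subtracted sample RLU / vehicle-subtracted EC80 agonist control RLU).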

[2] = test system: TLR2; assay: RT2 qPCR primer assay, JJ012 cells; format: cell-based, human; conditions: 1 μg/ml PRP-1
In short: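 RNA was extracted, checked by spectrophotometry and reverse-transcribed. Custom RT2 SYBR-Green primer assays were run on three samples in technical triplicate. Ct was normalised to mean GAPDH/ACTB, ΔΔCt taken versus control, and fold change = 2^−ΔΔCt.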

[3] = test system: ADRA2B; assay: PathHunter β-arrestin; format: cell-based; conditions: antagonist mode, 6 μM
In short: (§2)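 β-Arrestin recruitment assay: the enzyme acceptor is fused to β-arrestin and the ED fragment to the GPCR. Recruitment restores β-galactosidase, read by chemiluminescence. % activity = 100% × (test − vehicle)/(max control ligand − vehicle). % inhibition = 100% × (1 − (test − vehicle)/(EC80 control − vehicle)). An agonist hit needs >30% activity and RLU > baseline + 3×SD. An antagonist hit needs >35% inhibition and RLU < EC80 RLU − 3×SD.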

[4] = test system: CCR8; assay: PathHunter β-arrestin; format: cell-based; conditions: antagonist mode, 6 μM
In short: (§3)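 Engineered cells express the receptor fused to one β-galactosidase fragment (ED) and β-arrestin fused to the complementing fragment (EA). Receptor activation recruits β-arrestin, which restores enzyme activity, and this is read by chemiluminescence (RLU). Agonist % activity is 100% × (test − vehicle)/(maximal control ligand − vehicle). Antagonist mode is challenged with an EC80 control agonist, and % inhibition is 100% × (1 − (test − vehicle)/(EC80 − vehicle)). Hits require >30% activity or >35% inhibition, plus a 3×SD RLU margin.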

[5] = test system: EDG3; assay: PathHunter β-arrestin; format: cell-based; conditions: antagonist mode, 6 μM
In short: as §3

[6] = test system: GPR92; assay: PathHunter β-arrestin; format: cell-based; conditions: 6 μM
In short: as §1

[7] = test system: NPFFR1; assay: PathHunter β-arrestin; format: cell-based; conditions: 6 μM
In short: as §1

[8] = test system: DRD3; assay: PathHunter β-arrestin; format: cell-based; conditions: 6 μM
In short: as §3

[9] = test system: MC5R; assay: PathHunter β-arrestin; format: cell-based; conditions: 6 μM
In short: as §1

[10] = test system: MCHR2; assay: PathHunter β-arrestin; format: cell-based; conditions: 6 μM
In short: as §1

[11] = test system: CALCRL-RAMP3; assay: PathHunter β-arrestin; format: cell-based; conditions: antagonist mode, 6 μM
In short: as §2

[12] = test system: GPR1; assay: PathHunter β-arrestin; format: cell-based; conditions: antagonist mode, 6 μM
In short: as §1

[13] = test system: ADORA3; assay: PathHunter β-arrestin; format: cell-based; conditions: 6 μM
In short: as §2

[14] = test system: SSTR5; assay: PathHunter β-arrestin; format: cell-based; conditions: agonist mode, 6 μM
[15] = test system: CHRM3; assay: PathHunter β-arrestin; format: cell-based; conditions: 6 μM
In short: as §3

[16] = test system: HTR1A; assay: PathHunter β-arrestin; format: cell-based; conditions: antagonist mode, 6 μM
In short: as §1

[17] = test system: EDNRB; assay: PathHunter β-arrestin; format: cell-based; conditions: antagonist mode, 6 μM
In short: as §3

[18] = test system: MRGPRX1; assay: PathHunter β-arrestin; format: cell-based; conditions: 6 μM
In short: as §1

[19] = test system: CALCR; assay: PathHunter β-arrestin; format: cell-based; conditions: 6 μM
In short: as §2

[20] = test system: CCR3; assay: PathHunter β-arrestin; format: cell-based; conditions: 6 μM
In short: as §2

[21] = test system: ADRA1B; assay: PathHunter β-arrestin; format: cell-based; conditions: agonist mode, 6 μM
In short: as §2

[22] = test system: CALCRL-RAMP2; assay: PathHunter β-arrestin; format: cell-based; conditions: 6 μM
In short: as §2

[23] = test system: DRD4; assay: PathHunter β-arrestin; format: cell-based; conditions: 6 μM
In short: as §3

[24] = test system: AGTRL1; assay: PathHunter β-arrestin; format: cell-based; conditions: agonist mode, 6 μM
In short: as §2

[25] = test system: PPYR1; assay: PathHunter β-arrestin; format: cell-based; conditions: antagonist mode, 6 μM
[26] = test system: UTR2; assay: PathHunter β-arrestin; format: cell-based; conditions: 6 μM
In short: (§4)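 β-Arrestin recruitment to GPCR read by β-galactosidase fragment complementation and chemiluminescence. Agonist: % = 100 × (test − vehicle)/(max control ligand − vehicle), hit at >30% and RLU > baseline + 3 SD. Antagonist, against EC80 agonist: % inhibition = 100 × (1 − (test − vehicle)/(EC80 − vehicle)), hit at >35% and RLU < EC80 − 3 SD.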

[27] = test system: GLP1R; assay: PathHunter β-arrestin; format: cell-based; conditions: antagonist mode, 6 μM
In short: as §1

[28] = test system: GALR2; assay: PathHunter β-arrestin; format: cell-based; conditions: agonist mode, 6 μM
In short: as §3

[29] = test system: F2RL1; assay: PathHunter β-arrestin; format: cell-based; conditions: antagonist mode, 6 μM
In short: as §3

[30] = test system: RXFP3; assay: PathHunter β-arrestin; format: cell-based; conditions: 6 μM
In short: as §4

[31] = test system: TLR6; assay: immunocytochemistry, colocalization with TLR6, JJ012 cells; format: cell-based, human; conditions: TLR6 yellow (DyLight 550), PRP-1 green (Alexa Fluor 488)
[32] = test system: GPR109B; assay: PathHunter β-arrestin; format: cell-based; conditions: 6 μM
In short: as §1

[33] = test system: CXCR5; assay: PathHunter β-arrestin; format: cell-based; conditions: 6 μM
In short: as §3

[34] = test system: nucleolin; assay: western blot, JJ012 cells; format: cell-based, human; conditions: vs untreated control, overnight incubation

With Proline rich polypeptide 1 [PRP-1] the “% Inhibition” value [1] was −15%, the “fold upregulation (∆∆Ct)” value ([2]; P<0.0001, 2^−∆∆Ct, normalized to GAPDH, ACTB) was 5.26 fold and > 5 fold and the gene expression ([2]; heat map, vs nontreated control, technical triplicates) was “high expression”. For the same substance, the “% Inhibition” value [3] was 2%, the “% Inhibition” value [4] was −4% and the “% Inhibition” value [5] was 1%. The “% Activity” value ([6]; agonist mode) was 1%, the “% Inhibition” value ([6]; antagonist mode) was 12% and the “% Activity” value ([7]; agonist mode) was 3%. For the same substance, the “% Inhibition” value ([7]; antagonist mode) was −3%, the “% Activity” value ([8]; agonist mode) was 2% and the “% Inhibition” value ([8]; antagonist mode) was −15%. The “% Activity” value ([9]; agonist mode) was 2%, the “% Inhibition” value ([9]; antagonist mode) was −5% and the “% Activity” value ([10]; agonist mode) was 1%. The “% Inhibition” value ([10]; antagonist mode) was −3%, the “% Inhibition” value [11] was 1% and the “% Inhibition” value [12] was −5%. For the same substance, the “% Activity” value ([13]; agonist mode) was 1%, the “% Inhibition” value ([13]; antagonist mode) was −3% and the “% Activity” value [14] was 1%. The “% Activity” value ([15]; agonist mode) was 2%, the “% Inhibition” value ([15]; antagonist mode) was −6% and the “% Inhibition” value [16] was −5%. For the same substance, the “% Inhibition” value [17] was −1%, the “% Activity” value ([18]; agonist mode) was 1% and the “% Inhibition” value ([18]; antagonist mode) was −2%. For the same substance, the “% Activity” value ([19]; agonist mode) was 1%, the “% Inhibition” value ([19]; antagonist mode) was 1% and the “% Activity” value ([20]; agonist mode) was 2%. The “% Inhibition” value ([20]; antagonist mode) was −3%, the “% Activity” value [21] was 1% and the “% Activity” value ([22]; agonist mode) was 1%. For the same substance, the “% Inhibition” value ([22]; antagonist mode) was −1%, the “% Activity” value ([23]; agonist mode) was 3% and the “% Inhibition” value ([23]; antagonist mode) was −2%. For the same substance, the “% Activity” value [24] was 1%, the “% Inhibition” value [25] was −4% and the “% Activity” value ([26]; agonist mode) was 3%. The “% Inhibition” value ([26]; antagonist mode) was −7%, the “% Inhibition” value [27] was −9% and the “% Activity” value [28] was 1%. The “% Inhibition” value [29] was 3%, the “% Activity” value ([30]; agonist mode) was 6% and the “% Inhibition” value ([30]; antagonist mode) was −3%. For the same substance, the “colocalization with TLR6” value [31] was “nuclear and cytoplasmic colocalization with PRP-1 is demonstrated”, the “% Activity” value ([32]; agonist mode) was 1% and the “% Inhibition” value ([32]; antagonist mode) was −6%. For the same substance, the “% Activity” value ([33]; agonist mode) was 1%, the “% Inhibition” value ([33]; antagonist mode) was −8% and the protein expression [34] was “no changes in nucleolin protein expression”.
